Data on 24 molecules can be found in ChEMBL document CHEMBL1148893, “Nodulisporic acids D-F: structure, biological activities, and biogenetic relationships” (J Nat Prod, 2004).

The IC50 is the midpoint of a concentration-inhibition curve. Low values mean greater potency, high ones weaker potency.

Assay [1] is described as follows: Displacement of [35S]nodulisporic amide from Glutamate gated chloride channel alpha subunit/GABA gated chloride channel subunit Rdl in Drosophila melanogaster head membrane. The procedure, abridged: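 Competition binding against [35S]nodulisporic amide (10 pM ligand) on Drosophila melanogaster head membranes. Compounds prepared as 20 mM DMSO stocks, tested from 10 µM down to 10 pM (0.1 pM for potent ones) in 0.5 log steps, in triplicate. Each compound assayed at least twice; IC50 reported as geometric mean. Where label recovery increased, the highest concentration without "precipitation" is reported instead.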

For the next assay, the system named is Ctenocephalides felis. Nature of the assay: Insecticidal activity against Ctenocephalides felis by artificial membrane feeding assay. In kind it is functional. The procedure, abridged: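 Ex-vivo artificial membrane feeding assay, 20-25 cat fleas per titration level; compounds dissolved or suspended in bovine blood fed to fleas. LD90 taken as the concentration killing >90% of fleas.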

The molecule `C=C(C)[C@H]1Cc2c3c(cc4c5c(n1c24)[C@@]1(C)[C@@H](CC[C@H]2[C@](C)(/C=C/C=C(\C)C(=O)OC)[C@@H](O)CC[C@@]21C)C5)C1=CC(C)(C)OC(C)(C)[C@H]1[C@@H]3O` displayed a 50% inhibitory concentration (IC50) in assay [1] of 2.6 nM. The molecule also gave an LD90 in the assay with Ctenocephalides felis of 147.1 µM. Regarding `C=C(C)[C@H]1C(=O)c2c3c(cc4c5c(n1c24)[C@@]1(C)[C@@H](CC[C@H]2[C@](C)(/C=C/C=C(\C)C(=O)OC)[C@@H](O)CC[C@@]21C)C5)C1=CC(C)(C)OC(C)(C)[C@H]1[C@@H]3O`, the 50% inhibitory concentration (IC50) in assay [1] amounted to 0.43 nM. Besides, in the assay with Ctenocephalides felis, the LD90 is 14.4 µM.

Take `CC(C)=CCc1c2c(cc3c4c([nH]c13)[C@@]1(C)[C@@H](CC[C@H]3[C@](C)(CC/C=C(\C)C(=O)O)[C@@H](O)CC[C@@]31C)C4)C1=CC(C)(C)OC(C)(C)C1=C2`: the concentration for half-maximal inhibition (IC50) in assay [1] was above 100 nM. Also, the LD90 in the assay with Ctenocephalides felis turned out to be 15.3 µM.

Consider `CC(C)=CCc1cc2[nH]c3c(c2cc1CC=C(C)C)C[C@@H]1CC[C@H]2[C@](C)(CC/C=C(\C)C(=O)O)[C@@H](O)CC[C@]2(C)[C@@]31C`, for which, in assay [1], the half-maximal inhibitory concentration (IC50) amounted to 2140 nM.

`COC(=O)/C(C)=C/CC[C@]1(C)[C@@H](O)CC[C@@]2(C)[C@H]1CC[C@H]1Cc3c([nH]c4cc(CC=C(C)C)c(CC=C(C)C)cc34)[C@@]12C`: the IC50 in assay [1] was above 100 nM.

`C=C(C)[C@H]1C(=O)c2c3c(cc4c5c(n1c24)[C@@]1(C)[C@@H](CC[C@H]2[C@](C)(CC/C=C(\C)C(=O)O)[C@@H](O)CC[C@@]21C)C5)C1=CC(C)(C)OC(C)(C)C1=C3` registered an IC50 in assay [1] of 23 nM. For the same molecule, the LD90 with Ctenocephalides felis is above 15.1 µM.

With `C=C(C)[C@H]1C(=O)c2c3c(cc4c5c(n1c24)[C@@]1(C)C(CC[C@H]2[C@](C)(/C=C/C=C(\C)C(=O)O)[C@@H](O)CC[C@@]21C)C5)C1=CC(C)(C)OC(C)(C)C1[C@@H]3O` (stereo not given in full) [NOD ACID A], the IC50 in assay [1] was 0.27 nM. Further, the LD90 in the assay with Ctenocephalides felis turned out to be 1.5 µM. On the same counts, the results for `C=C(C)[C@H]1C(=O)c2c3c(cc4c5c(n1c24)[C@@]1(C)[C@@H](CC[C@@H]2[C@]1(C)CC[C@]1(O)O[C@H](/C=C(\C)C(=O)O)C[C@@]21C)C5)C1=CC(C)(C)OC(C)(C)[C@H]1[C@@H]3O` [NODULISPORIC ACID A1] are 10.5 nM and 7.3 µM. The corresponding values for `C=C(C)[C@H]1C(=O)c2c3c(cc4c5c(n1c24)[C@@]1(C)[C@@H](CC[C@H]2[C@](C)(CC/C=C(\C)C(=O)O)[C@@H](O)CC[C@@]21C)C5)C1=CC(C)(C)OC(C)(C)[C@H]1[C@@H]3O` [NODULISPORIC ACID A4] are 2.4 nM and 14.7 µM. On the same counts, the results for `C=C(C)[C@H]1C(=O)c2c3c(cc4c5c(n1c24)[C@@]1(C)[C@@H](CC[C@@H]2[C@]1(C)CC[C@]1(O)O[C@H]([C@H](O)[C@H](C)C(=O)O)C[C@@]21C)C5)C1=CC(C)(C)OC(C)(C)[C@H]1[C@@H]3O` [NODULISPORIC ACID A12] are 70 nM and 14 µM. As for `C=C(C)[C@H]1Cc2c3c(cc4c5c(n1c24)[C@@]1(C)[C@@H](CC[C@@H]2[C@]1(C)CC[C@]1(O)O[C@H](/C=C(\C)C(=O)O)C[C@@]21C)C5)C1=CC(C)(C)OC(C)(C)[C@H]1[C@@H]3O` [NODULISPORIC ACID B1], in assay [1], the IC50 amounted to 121 nM. The molecule further had an LD90 with Ctenocephalides felis above 147.7 µM. Molecule `C=C(C)[C@H]1Cc2c3c(cc4c5c(n1c24)[C@@]1(C)[C@@H](CC[C@@H]2[C@]1(C)CC[C@]1(O)O[C@H]([C@H](O)[C@H](C)C(=O)O)C[C@@]21C)C5)C1=CC(C)(C)OC(C)(C)[C@H]1[C@@H]3O` [NODULISPORIC ACID B2] displayed an IC50 in assay [1] of 101 nM. This molecule showed an LD90 in the assay on Ctenocephalides felis above 142.9 µM. On the same counts, the results for `CC(C)=CCc1c2c(cc3c4c([nH]c13)[C@@]1(C)[C@@H](CC[C@@H]3[C@]1(C)CC[C@]1(O)O[C@H](/C=C(\C)C(=O)O)C[C@@]31C)C4)C1=CC(C)(C)OC(C)(C)[C@H]1[C@@H]2O` [NODULISPORIC ACID C1] are 52.3 nM and above 146.2 µM. On the same counts, the results for `CC(C)=CCc1c2c(cc3c4c([nH]c13)[C@@]1(C)[C@@H](CC[C@@H]3[C@]1(C)CC[C@]1(O)O[C@H]([C@H](O)[C@H](C)C(=O)O)C[C@@]31C)C4)C1=CC(C)(C)OC(C)(C)[C@H]1[C@@H]2O` [NODULISPORIC ACID C2] are 71.5 nM and above 142.5 µM. For the molecule `CC(C)=CCc1c2c(cc3c4c([nH]c13)[C@@]1(C)[C@@H](CC[C@H]3[C@](C)(/C=C/C=C(\C)C(=O)O)[C@@H](O)CC[C@@]31C)C4)C1=CC(C)(C)OC(C)(C)[C@H]1[C@@H]2O` [NODULISPORIC ACID C], the IC50 in assay [1] amounted to 5.2 nM. Besides, in the assay on Ctenocephalides felis, the LD90 was 15 µM. In the case of `COC(=O)/C(C)=C/[C@@H]1C[C@@]2(C)[C@@H]3CC[C@H]4Cc5c([nH]c6cc7c(cc56)C5=CC(C)(C)OC(C)(C)[C@H]5C7)[C@]4(C)[C@@]3(C)CC[C@]2(O)O1` [NODULISPORIC ACID D1 METHYL ESTER], the IC50 in assay [1] is above 100 nM. In assay [1], `C/C(=C\[C@@H]1C[C@@]2(C)[C@@H]3CC[C@H]4Cc5c([nH]c6cc7c(cc56)C5=CC(C)(C)OC(C)(C)[C@H]5C7)[C@]4(C)[C@@]3(C)CC[C@]2(O)O1)C(=O)O` [NODULISPORIC ACID D1] registered a concentration for half-maximal inhibition (IC50) above 10000 nM. `COC(=O)[C@@H](C)[C@@H](O)[C@@H]1C[C@@]2(C)[C@@H]3CC[C@H]4Cc5c([nH]c6cc7c(cc56)C5=CC(C)(C)OC(C)(C)[C@H]5C7)[C@]4(C)[C@@]3(C)CC[C@]2(O)O1` [NODULISPORIC ACID D2 METHYL ESTER] yielded a half-inhibitory concentration (IC50) in assay [1] above 10000 nM. In assay [1], `C[C@H](C(=O)O)[C@@H](O)[C@@H]1C[C@@]2(C)[C@@H]3CC[C@H]4Cc5c([nH]c6cc7c(cc56)C5=CC(C)(C)OC(C)(C)[C@H]5C7)[C@]4(C)[C@@]3(C)CC[C@]2(O)O1` [NODULISPORIC ACID D2] came in with an IC50 of 22.1 nM. Turning to `C/C(=C\C=C\[C@]1(C)C(=O)CC[C@@]2(C)[C@H]1CC[C@H]1Cc3c([nH]c4cc5c(cc34)C3=CC(C)(C)OC(C)(C)[C@H]3C5)[C@@]12C)C(=O)O` [NODULISPORIC ACID D3], the IC50 in assay [1] is above 1000 nM. The same measure, in the same setting: the figure for `COC(=O)/C(C)=C/C=C/[C@]1(C)[C@@H](O)CC[C@@]2(C)[C@H]1CC[C@H]1Cc3c([nH]c4cc5c(cc34)C3=CC(C)(C)OC(C)(C)[C@H]3C5)[C@@]12C` [NODULISPORIC ACID D METHYL ESTER] is above 100 nM.

For the molecule `C/C(=C\CC[C@]1(C)[C@@H](O)CC[C@@]2(C)[C@H]1CC[C@H]1Cc3c([nH]c4ccccc34)[C@@]12C)C(=O)O` [NODULISPORIC ACID F], the half-maximal inhibitory concentration (IC50) in assay [1] is above 10000 nM. Moreover, the LD90 with Ctenocephalides felis is 45.9 µM. The corresponding values for `C=C(C)[C@H]1Cc2c3c(cc4c5c(n1c24)[C@@]1(C)[C@@H](CC[C@H]2[C@](C)(/C=C/C=C(\C)C(=O)O)[C@@H](O)CC[C@@]21C)C5)C1=CC(C)(C)OC(C)(C)[C@H]1[C@@H]3O` [NODULISPORIC ACIDS B] are 17.4 nM and 150 µM. Regarding `C/C(=C\C=C\[C@]1(C)[C@@H](O)CC[C@@]2(C)[C@H]1CC[C@H]1Cc3c([nH]c4cc5c(cc34)C3=CC(C)(C)OC(C)(C)[C@H]3C5)[C@@]12C)C(=O)O` [NODULISPORIC ACID], in assay [1], the concentration for half-maximal inhibition (IC50) was above 1000 nM. Moreover, the LD90 with Ctenocephalides felis was 92.6 µM.
